Results gathered from unrelated publications.
Effect on: cell growth or viability

Structure (SMILES) | cell line | test | setting | IC50
COc1cc2c(Oc3ccc(NC(=O)C4(C(=O)Nc5ccc(F)cc5)CC4)cc3F)ccnc2cc1OCCCN1CCOCC1 | RD | – | 72 h | 0.22 µM
COc1cc([C@@H]2c3cc4c(cc3[C@@H](O[C@@H]3O[C@@H]5CO[C@@H](C)O[C@H]5[C@H](O)[C@H]3O)[C@H]3COC(=O)[C@H]23)OCO4)cc(OC)c1O | Caco-2 | MTS | 24 h | 21.8 µM
CCOc1cc(OCC)cc(C(=O)O[C@@H]2CN3Cc4c(cc5c(c4OC)OCO5)[C@@]24C=C[C@H](OC)C[C@@H]34)c1 | A2780 | WST-1 | – | 7.8 µM
CNC(=O)c1ccc(N2C(=S)N(c3cnc(C#N)c(C(F)(F)F)c3)C(=O)C23CCC3)cc1F | LAPC4 | ATP luminescence | 6 days | 1.1 µM
CC(C)c1cc(C(=O)N2Cc3ccccc3C2)c(O)c2c1C(=O)C(C)(C)C2 | UMUC3 | ATP luminescence | 72 h | 51.9 µM
CC(C)Cc1ccc(-c2nn(-c3ccc(S(C)(=O)=O)cc3)cc2/C=N/N=c2\[nH]c(-c3ccc(Br)cc3)cs2)cc1 | F180 | MTT | 48 h | 73.7 µM
CN1C(=O)c2cc(C(N)=O)nc3c(N)c(Cl)c(N)c1c23 | HCC44 | – | – | 15.3 µM
COc1ccc(/C=C/C(=O)/C=C/c2cn(-c3ccccc3)nc2-c2ccccc2)cc1O | LLC-PK1 | MTT | 72 h | 8.39 µM
COc1ccc(CCNC(=O)C(=O)Nc2ccc(Cl)cc2)cc1 | NCI-H2122 | – | – | < 0.1 µM
COc1cc2nccc(Oc3ccc(NC(=O)C4(C(=O)Nc5ccc(F)cc5)CC4)cc3)c2cc1OC | RD | – | 72 h | 1.21 µM
CCCCN(CCCC)C(=O)c1ncn2c(=O)n(C)nnc12 | U-118-MG | resazurin | 7 days | 62 µM
COc1ccc(-c2nn(-c3ccc(S(C)(=O)=O)cc3)cc2/C=N/N=c2\[nH]c(-c3ccc(Br)cc3)cs2)cc1 | F180 | MTT | 48 h | 59.6 µM
O=c1cc(-c2ccc(O)c(O)c2)oc2cc(O)cc(O)c12 | RD | WST-1 | 48 h | 16 µM
CC(C)c1cc(C(=O)N2Cc3ccccc3C2)c(O)c2c1C(=O)C=C2 | UMUC3 | ATP luminescence | 72 h | 1.18 µM
CNC(=O)c1cccc2cc(Oc3ccnc4cc(OCC5(N)CC5)c(OC)cc34)ccc12 | Swiss-3T3 | SRB | – | 0.064 µM
O=C(Nc1ccc(Cl)cc1)c1ccc([N+](=O)[O-])o1 | NCI-H1650 | resazurin | 96 h | 0.38 µM
CC(C)c1cc(C(=O)N2Cc3ccccc3C2)c(O)c2c1CC=C2 | UMUC3 | ATP luminescence | 72 h | 51.3 µM
C[C@]12CC[C@H](O)CC1=CC[C@@H]1[C@@H]2CC[C@]2(C)C(n3cnc4ccccc43)=CC[C@@H]12 | LAPC4 | MTT | 7 days | 4 µM
CC(C)C[C@H](NC(=O)[C@H](Cc1ccccc1)NC(=O)c1cnccn1)B(O)O | LoVo | ATP luminescence | – | 0.015 µM
Cn1nnc2c(C(=O)N3CCCC3)ncn2c1=O | U-118-MG | resazurin | 7 days | 136 µM
CON=C1CCc2c(O)c(C(=O)N3Cc4ccccc4C3)cc(C(C)C)c21 | UMUC3 | ATP luminescence | 72 h | 78.2 µM
COc1cc(/C=C/C(=O)CC(=O)/C=C/c2ccc(O)c(OC)c2)ccc1O | LLC-PK1 | MTT | 72 h | > 25 µM
CC(=O)OC[C@H]1O[C@@H]([S-])[C@H](OC(C)=O)[C@@H](OC(C)=O)[C@@H]1OC(C)=O.CCP(CC)CC.[Au+] | IMR-90 | resazurin | – | 6.77 µM
CC(=O)O[C@H]1C(=O)[C@@]2(C)[C@H]([C@H](OC(=O)c3ccccc3)[C@]3(O)C[C@H](OC(=O)[C@H](O)[C@@H](NC(=O)c4ccccc4)c4ccccc4)C(C)=C1C3(C)C)[C@]1(OC(C)=O)CO[C@@H]1C[C@@H]2O | A2780 | fluorescence | 72 h | 0.00026 µM

Structure (SMILES) | cell line | test | setting | IC50
CS(=O)(=O)c1ccc(-n2cc(C=N/N=c3\[nH]c(-c4ccc(Br)cc4)cs3)c(-c3ccc([N+](=O)[O-])cc3)n2)cc1 | F180 | MTT | 48 h | 36.6 µM
COc1cccc2c1C(=O)c1c(O)c3c(c(O)c1C2=O)C[C@@](O)(C(=O)CO)C[C@@H]3O[C@H]1C[C@H](N)[C@H](O)[C@H](C)O1 | Caco-2 | MTT | 24 h | 12.3 µM
CC(C)/N=C1\c2cc(C(N)=O)nc3c(N)c(Cl)c(N)c(c23)N1C | HCC44 | – | – | 0.5 µM
O=C(Nc1ccc(CN2CCOCC2)c(C(F)(F)F)c1)c1ccc(C#Cc2cccc3cnccc23)cn1 | IMR-90 | MTT | – | > 180 µM
CCN(CC)C(=O)c1ncn2c(=O)n(C)nnc12 | U-118-MG | resazurin | 7 days | 80 µM
COc1cc(/C=C/C(=O)/C=C/c2c(C)nn(-c3ccccc3)c2Cl)cc(OC)c1O | LLC-PK1 | MTT | 72 h | 12.9 µM
CC1Cc2c(O)c(C(=O)N3Cc4ccccc4C3)cc(C(C)C)c2C1=O (stereo not drawn) | UMUC3 | ATP luminescence | 72 h | 70.4 µM
Cn1nnc2c(-c3ccccc3)ncn2c1=O | U-118-MG | resazurin | 7 days | 3 µM
CCN(CC)CCNC(=O)c1c(C)[nH]c(/C=C2\C(=O)Nc3ccc(F)cc32)c1C | Swiss-3T3 | – | 72 h | 4.43 µM
Nc1ncnc2c1ncn2[C@@H]1O[C@H](CO)[C@@H](O)[C@H]1O | RD | WST-1 | 48 h | 66.5 µM
Cc1[nH]c(/C=C2\C(=O)Nc3ccc(S(=O)(=O)N(C)c4cccc(Cl)c4)cc32)c(C)c1C(=O)N1CCN(C)CC1 | RD | – | 72 h | 2.11 µM
CC1(C)CC[C@]2(C)CC[C@]3(C)C(=CC[C@@H]4[C@@]5(C)CC[C@H](O)C(C)(C)[C@@H]5CC[C@]43C)[C@@H]2C1 | RD | WST-1 | 48 h | 93.7 µM
Cc1cccc(-n2ncc(Br)c(Br)c2=O)c1 | NCI-H1650 | resazurin | 96 h | 0.74 µM
COc1cc(/C=C/C(=O)/C=C/c2cn(-c3ccccc3)nc2-c2ccccc2)cc(OC)c1O | LLC-PK1 | MTT | 72 h | 10.2 µM
O=c1c(O)c(-c2ccc(O)c(O)c2)oc2cc(O)cc(O)c12 | RD | WST-1 | 48 h | 29.8 µM
CS(=O)(=O)c1ccc(-n2cc(/C=N/N=c3\[nH]c(-c4ccc(Br)cc4)cs3)c(-c3ccc(Br)cc3)n2)cc1 | F180 | MTT | 48 h | 59.8 µM
COc1cc(Nc2nccc(-c3cnn4nc(OC)ccc34)n2)cc(C(F)(F)F)c1 | NCI-H1581 | ATP luminescence | – | 0.41 µM
CC(C)c1cc(C(=O)N2Cc3ccccc3C2)c(O)c2c1C(=O)C(C(F)(F)F)C2 (stereo not drawn) | UMUC3 | ATP luminescence | 72 h | 59.6 µM
COc1ccc(-c2nn(-c3ccc(S(C)(=O)=O)cc3)cc2C=N/N=c2\[nH]c(-c3ccc([N+](=O)[O-])cc3)cs2)cc1 | F180 | MTT | 48 h | 28.5 µM
CC(C)c1cc(C(=O)N2Cc3ccccc3C2)c(O)c2c1CCCC2=O | UMUC3 | ATP luminescence | 72 h | > 100 µM
CC(C)Cc1ccc(-c2nn(-c3ccc(S(C)(=O)=O)cc3)cc2/C=N/N=c2\[nH]c(-c3ccc([N+](=O)[O-])cc3)cs2)cc1 | F180 | MTT | 48 h | 23.6 µM
CC(C)c1cc(C(=O)N2Cc3ccccc3C2)c(O)c2c1CCC2 | UMUC3 | ATP luminescence | 72 h | 57.4 µM
COc1cc(/C=C/C(=O)/C=C/c2c(C)nn(-c3cccc([N+](=O)[O-])c3)c2Cl)cc(OC)c1OC | LLC-PK1 | MTT | 72 h | 5.93 µM
C[C@@H]1[C@H](O)[C@@H](C)/C=C/C=C/C=C/C=C/C=C/C=C/C=C/[C@H](O[C@@H]2O[C@H](C)[C@@H](O)[C@H](N)[C@@H]2O)C[C@@H]2O[C@](O)(C[C@@H](O)C[C@@H](O)[C@H](O)CC[C@@H](O)C[C@@H](O)CC(=O)O[C@H]1C)C[C@H](O)[C@H]2C(=O)O | LLC-PK1 | neutral red | 48 h | 0.6 µg/mL
